One series has as its system MDA-MB-231. Kind of series: Anticlonogenic activity against human MDA-MB-231 cells assessed as inhibition of colony formation at 0.5 uM incubated for 4 hrs by crystal violet staining based assay. The class given is functional, cell-based. In a few lines: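 MDA-MB-231 cells seeded as single-cell cultures (250 cells per well), treated once the next day with compound at 0–1 μM and grown until large colonies were visible. Colonies stained with crystal violet for 4 h and photographed. Three independent determinations.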

Series [1] addresses Signal transducer and activator of transcription 3 (Homo sapiens) (UniProt P40763). Kind of series: Inhibition of STAT3 in human MDA-MB-231 cells assessed as inhibition of c-myc expression at 1 to 3 uM incubated for 3 to 24 hrs by immunoblotting analysis. Particulars: dose 1-3 µM, time lower 3.0 hrs, time upper […]. The class given is cell-based. In a few lines: (§1)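 MDA-MB-231 cells treated with 1 or 3 μM compound for 3–24 h. Equal-protein whole-cell lysates (RIPA) immunoblotted for c-Myc, Bcl-2, VEGF, survivin and tubulin. Control is 0.05% DMSO-treated cells. Two to three independent determinations.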
Background: Immunoblotting shows a protein as a band on a membrane.

Series [2] has the same target. Nature of the series: Inhibition of STAT3 in human MDA-MB-231 cells assessed as induction of PARP cleavage at 1 to 3 uM incubated for 3 to 24 hrs by immunoblotting analysis. The class given is cell-based. Particulars: dose 1-3 µM, time lower 3.0 hrs, time upper […]. A digest of the protocol: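 Equal-protein whole-cell lysates run on SDS-PAGE/Western and probed for full-length and cleaved PARP, pYSTAT3, STAT3 and tubulin. Control is 0.05% DMSO. Two independent determinations.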

The target is the same in series [3]. Kind of series: Inhibition of STAT3 in human MDA-MB-231 cells assessed as effect on JAK2 expression at 1 to 3 uM incubated for 3 to 24 hrs by immunoblotting analysis. Type of series: cell-based. As to conditions: dose 1-3 µM, time lower 3.0 hrs, time upper […]. In a few lines: (§2)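 MDA-MB-231 cells treated with 1 or 3 μM compound. Whole-cell lysates prepared in RIPA buffer and immunoblotted for EGFR, JAK2, Src, AKT and ERK1/2.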

Series [4] has the same target. Kind of series: Inhibition of STAT3 in human MDA-MB-231 cells assessed as inhibition of survivin expression at 1 to 3 uM incubated for 3 to 24 hrs by immunoblotting analysis. Type of series: cell-based. Particulars: dose 1-3 µM, time lower 3.0 hrs, time upper […]. In a few lines:
as §1

Another series deals with MCF7. Nature of the series: Antiproliferative activity against human MCF7 cells assessed as reduction in cell viability incubated for 72 hrs by CyQuant assay. Type of series: functional, cell-based. Particulars: MCF7, 72 h.
A further series relates to MCF-10A. Kind of series: Cytotoxicity against human MCF-10A cells assessed as reduction in cell viability incubated for 72 hrs by CyQuant assay. Type of series: cell-based.
Series [5] in a line: Drug metabolism of compound in human liver microsomes assessed as metabolite formation. The class given is ADME, Microsome.
For the next series, the system named is MDA-MB-468. Kind of series: Antiproliferative activity against human MDA-MB-468 cells harbouring STAT3 assessed as reduction in cell viability incubated for 72 hrs by CyQuant assay. Type of series: functional, cell-based. As to conditions: MDA-MB-468, 72 h.
For series [6], the target named is Signal transducer and activator of transcription 3 (Homo sapiens) (UniProt P40763). Nature of the series: Inhibition of oligonucleotide [32P]-labelled 5'-AGCITCATTTCCCGTAAATCCCTA hSIE probe binding to STAT3 in human MDA-MB-468 cell nuclear extract at 5 uM by EMSA analysis. As to conditions: time upper […], TDE = time-dependent effect. Background: Mobility shift assays separate free from complexed probe on a gel.

Series [7] has the same target. Nature of the series: Binding affinity to STAT3 (unknown origin) assessed as change in entropy by isothermal titration calorimetry.
The nature of series [8]: Aqueous solubility of compound in simulated intestinal fluid. The class given is physicochemical. Particulars: simulated gi fluid.
For series [9], the target named is Signal transducer and activator of transcription 3 (Homo sapiens) (UniProt P40763). Kind of series: Inhibition of STAT3 in human MDA-MB-231 cells assessed as effect on Akt expression at 1 to 3 uM incubated for 3 to 24 hrs by immunoblotting analysis. Type of series: cell-based. As to conditions: dose 1-3 µM, time lower 3.0 hrs, time upper […]. A digest of the protocol: as §2

For series [10] the target is unchanged. Nature of the series: Inhibition of STAT3 in human MDA-MB-231 cells assessed as effect on Src expression at 1 to 3 uM incubated for 3 to 24 hrs by immunoblotting analysis. Type of series: cell-based. As to conditions: dose 1-3 µM, time lower 3.0 hrs, time upper […]. In a few lines:
as §2

Series [11] is described as follows: Drug metabolism of compound in human liver microsomes assessed as hydroxy-acid metabolite formation. The class given is ADME, Microsome. For orientation: Microsomes from liver hold many membrane-bound enzymes, among them those of drug oxidation.
A short description of series [12]: Aqueous solubility of compound in simulated gastric fluid. Type of series: physicochemical. Particulars: simulated gi fluid.
Series [13] concerns the target Signal transducer and activator of transcription 3 (Homo sapiens) (UniProt P40763). Nature of the series: Inhibition of STAT3 in human MDA-MB-231 cells assessed as effect on EGFR expression at 1 to 3 uM incubated for 3 to 24 hrs by immunoblotting analysis. Type of series: cell-based. Particulars: dose 1-3 µM, time lower 3.0 hrs, time upper […]. A digest of the protocol:
as §2

For series [14] the target is unchanged. Kind of series: Inhibition of STAT3 in human MDA-MB-231 cells assessed as effect on Erk1/2 expression at 1 to 3 uM incubated for 3 to 24 hrs by immunoblotting analysis. Type of series: cell-based. As to conditions: dose 1-3 µM, time lower 3.0 hrs, time upper […]. In a few lines:
as §2

For series [15] the target is unchanged. Kind of series: Inhibition of STAT3 in human MDA-MB-231 cells assessed as inhibition of VEGF expression at 1 to 3 uM incubated for 3 to 24 hrs by immunoblotting analysis. Type of series: cell-based. As to conditions: dose 1-3 µM, time lower 3.0 hrs, time upper […]. A digest of the protocol:
as §1

For series [16] the target is unchanged. Nature of the series: Inhibition of STAT3 in human MDA-MB-231 cells assessed as inhibition of Bcl-2 expression at 1 to 3 uM incubated for 3 to 24 hrs by immunoblotting analysis. Type of series: cell-based. As to conditions: dose 1-3 µM, time lower 3.0 hrs, time upper […]. In a few lines:
as §1

≈ marks a conversion by molar mass, not a printed value. Calls of active or inactive are those of the source. The calls are words filed in the database; no cut-off is given here.

Usually EC50 stands for the concentration at which the effect is half-maximal. What is called solubility is the dissolved amount per volume that the medium holds. A lower solubility goes with a poorly soluble substance.

Chain of Signal transducer and activator of transcription 3 (Homo sapiens) (P40763 whole entry): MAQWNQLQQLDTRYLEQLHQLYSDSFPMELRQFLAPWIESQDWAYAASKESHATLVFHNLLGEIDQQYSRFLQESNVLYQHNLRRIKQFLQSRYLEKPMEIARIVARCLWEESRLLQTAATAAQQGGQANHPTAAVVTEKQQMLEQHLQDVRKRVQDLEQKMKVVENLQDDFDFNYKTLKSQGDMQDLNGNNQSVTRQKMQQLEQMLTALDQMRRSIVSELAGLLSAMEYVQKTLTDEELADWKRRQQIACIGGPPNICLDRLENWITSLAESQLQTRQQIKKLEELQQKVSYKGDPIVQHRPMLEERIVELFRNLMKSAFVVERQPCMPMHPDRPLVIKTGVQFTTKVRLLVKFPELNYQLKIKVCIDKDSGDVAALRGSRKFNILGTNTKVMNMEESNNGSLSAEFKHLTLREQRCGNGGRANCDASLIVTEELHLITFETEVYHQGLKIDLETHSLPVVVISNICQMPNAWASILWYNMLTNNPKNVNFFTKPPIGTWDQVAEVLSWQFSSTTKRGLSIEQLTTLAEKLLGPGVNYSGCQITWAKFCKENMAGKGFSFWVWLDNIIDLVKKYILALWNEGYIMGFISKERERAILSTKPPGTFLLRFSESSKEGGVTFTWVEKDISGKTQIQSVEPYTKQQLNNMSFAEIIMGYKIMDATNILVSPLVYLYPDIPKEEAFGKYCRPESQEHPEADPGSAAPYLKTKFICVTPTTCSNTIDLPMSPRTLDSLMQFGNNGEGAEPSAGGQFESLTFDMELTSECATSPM

For `O=C1OCc2cc(N(Cc3ccc(C4CCCCC4)cn3)C(=O)[C@H]3CCN3S(=O)(=O)c3c(F)c(F)c(F)c(F)c3F)ccc21`, the inhibition result (in the series with MDA-MB-231; in series [1]; in series [2]; in series [3]; in [4]; in series [9]) was “Active” in each case. Besides, the inhibition result in series [10], in series [13], in [14], in series [15] and in series [16] was “Active” throughout. Moreover, the EC50 came out at 4.6 µM with MCF7, 4.6 µM in the series with MCF-10A and 1 µM in the series with MDA-MB-468. Besides, the Drug metabolism result in series [5] and in series [11] was “Metabolite_Detected” in each case. Besides, the inhibition result in [6] is “Tde”. Moreover, the -TdeltaS in [7] was -2.84 kcal/mol. For the same compound, the solubility in series [8] was 200 µg/mL (≈ 315 µM); in [12] it was 116 µg/mL (≈ 183 µM).

These data come from ChEMBL document CHEMBL4706639, “Discovery of Novel Azetidine Amides as Potent Small-Molecule STAT3 Inhibitors” (J Med Chem, 2021).
